What was measured:
Albumin [1] = target: T1, Albumin (Bos taurus, UniProt P02769); assay: Binding affinity to bovine serum albumin assessed as binding constant by Stern-Volmer equation based fluorescence spectroscopic method; conditions: cattle
Albumin [2] = target: T1, Albumin; assay: Binding affinity to bovine serum albumin assessed as binding constant by Benesi-Hildebrand equation based UV-vis spectrophotometric method; conditions: cattle
Calf thymus DNA = assay: Binding affinity to calf thymus DNA assessed as DNA intercalation by measuring Stem-Volmer quenching constant at temperature of 298 K by fluorescence spectroscopic method; format: nucleic-acid assay; conditions: Bos taurus
HEK293 = assay: Cytotoxicity against human HEK293 cells assessed as reduction in cell viability at 0.00001 M incubated for 48 hrs by MTT colorimetric assay relative to control; format: toxicity, cell-based; conditions: hek293, 48 h, 10 µM
786-0 = assay: Antiproliferative activity against human 786-0 cells assessed as cell growth at 0.00000001 M incubated for 48 hrs by SRB assay relative to control; format: functional; conditions: dose 10 nM, read-out: Activity
In short: (§1)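 NCI-60 five-dose screen over 10^-4–10^-8 M (10-fold dilutions). Cells grown in RPMI 1640 with 5% FBS and 2 mM L-glutamine, seeded at 5,000–40,000 cells/well and preincubated 24 h. Drug from DMSO stock, 48 h at 37 °C, 5% CO2. Adherent cells TCA-fixed and stained with 0.4% SRB; A515 read. Percent growth = (Ti−Tz)/(C−Tz)×100, or (Ti−Tz)/Tz×100 when Ti<Tz.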

IGROV-1 [3] = assay: Antiproliferative activity against human IGROV-1 cells assessed as cell growth at 0.00000001 M incubated for 48 hrs by SRB assay relative to control; format: functional; conditions: dose 10 nM, read-out: Activity
SK-MEL-28 = assay: Antiproliferative activity against human SK-MEL-28 cells assessed as cell growth at 0.00000001 M incubated for 48 hrs by SRB assay relative to control; format: functional; conditions: dose 10 nM, read-out: Activity
HOP-92 = assay: Antiproliferative activity against human HOP-92 cells assessed as cell growth at 0.00000001 M incubated for 48 hrs by SRB assay relative to control; format: functional; conditions: dose 10 nM, read-out: Activity
In short: (§2)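 NCI-60 five-dose screen (10^-4 to 10^-8 M). Cells grown in RPMI 1640 with 5% FBS and 2 mM L-glutamine, plated at 5,000-40,000 cells/well and preincubated 24 h. Drug given from DMSO stock, then 48 h at 37 °C, 5% CO2. For adherent lines, cells fixed with cold TCA, SRB-stained and read at 515 nm. Percent growth taken against time-zero and untreated control.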

NCI-H226 [4] = assay: Antiproliferative activity against human NCI-H226 cells assessed as cell growth at 0.00000001 M incubated for 48 hrs by SRB assay relative to control; format: functional; conditions: dose 10 nM, read-out: Activity
SN12C [5] = assay: Antiproliferative activity against human SN12C cells assessed as cell growth inhibition by measuring lethal concentration incubated for 48 hrs by sulforhodamine B assay; format: functional; conditions: read-out: LC50 (the source's name)
OVCAR-4 = assay: Growth inhibition against human OVCAR-4 cells assessed as total growth inhibitory concentration incubated for 48 hrs by sulforhodamine B assay; format: functional
IGROV-1 [6] = assay: Growth inhibition against human IGROV-1 cells incubated for 48 hrs by sulforhodamine B assay; format: functional
NCI-H226 [7] = assay: Growth inhibition against human NCI-H226 cells incubated for 48 hrs by sulforhodamine B assay; format: functional
SR = assay: Growth inhibition against human SR cells incubated for 48 hrs by sulforhodamine B assay; format: functional
MDA-MB-468 = assay: Antiproliferative activity against human MDA-MB-468 cells assessed as cell growth at 0.00000001 M incubated for 48 hrs by SRB assay relative to control; format: functional; conditions: dose 10 nM, read-out: Activity
RPMI-8226 = assay: Antiproliferative activity against human RPMI-8226 cells assessed as cell growth at 0.0000001 M incubated for 48 hrs by SRB assay relative to control; format: functional; conditions: dose 100 nM, read-out: Activity
NCI-H23 [8] = assay: Antiproliferative activity against human NCI-H23 cells assessed as cell growth at 0.0000001 M incubated for 48 hrs by SRB assay relative to control; format: functional; conditions: dose 100 nM, read-out: Activity
ACHN = assay: Antiproliferative activity against human ACHN cells assessed as cell growth at 0.000001 M incubated for 48 hrs by SRB assay relative to control; format: functional; conditions: read-out: Activity; in short: as §1
HL-60 = assay: Antiproliferative activity against human HL-60 cells assessed as cell growth at 0.00001 M incubated for 48 hrs by SRB assay relative to control; format: functional; conditions: read-out: Activity; in short: as §2
UACC-257 = assay: Antiproliferative activity against human UACC-257 cells assessed as cell growth at 0.00001 M incubated for 48 hrs by SRB assay relative to control; format: functional; conditions: read-out: Activity
OVCAR-3 = assay: Antiproliferative activity against human OVCAR-3 cells assessed as cell growth at 0.00001 M incubated for 48 hrs by SRB assay relative to control; format: functional; conditions: read-out: Activity
SN12C [9] = assay: Antiproliferative activity against human SN12C cells assessed as cell growth at 0.00001 M incubated for 48 hrs by SRB assay relative to control; format: functional; conditions: read-out: Activity
Hs-578T [10] = assay: Antiproliferative activity against human Hs-578T cells assessed as cell growth at 0.00001 M incubated for 48 hrs by SRB assay relative to control; format: functional; conditions: read-out: Activity
In short: (§3)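 NCI-60 five-dose mode, 10^-4 to 10^-8 M in 10-fold steps. RPMI 1640, 5% FBS, 2 mM L-glutamine; 24 h preincubation, then 48 h drug exposure at 37 °C. Stocks in DMSO at 400× the top concentration, diluted in medium with gentamicin. TCA fixation, SRB staining, absorbance at 515 nm. Percent growth from time-zero (Tz), control (C) and test (Ti) readings.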

BT-549 = assay: Antiproliferative activity against human BT-549 cells assessed as cell growth at 0.00001 M incubated for 48 hrs by SRB assay relative to control; format: functional; conditions: read-out: Activity; in short: as §1
T47D = assay: Antiproliferative activity against human T47D cells assessed as cell growth at 0.00001 M incubated for 48 hrs by SRB assay relative to control; format: functional; conditions: read-out: Activity
MOLT-4 = assay: Antiproliferative activity against human MOLT-4 cells assessed as cell growth at 0.0001 M incubated for 48 hrs by SRB assay relative to control; format: functional; conditions: read-out: Activity
NCI-H23 [11] = assay: Antiproliferative activity against human NCI-H23 cells assessed as cell growth at 0.0001 M incubated for 48 hrs by SRB assay relative to control; format: functional; conditions: read-out: Activity
RXF 393 = assay: Antiproliferative activity against human RXF 393 cells assessed as cell growth at 0.0001 M incubated for 48 hrs by SRB assay relative to control; format: functional; conditions: read-out: Activity
TK-10 = assay: Antiproliferative activity against human TK-10 cells assessed as cell growth at 0.0001 M incubated for 48 hrs by SRB assay relative to control; format: functional; conditions: read-out: Activity
DU-145 = assay: Antiproliferative activity against human DU-145 cells assessed as cell growth at 0.0001 M incubated for 48 hrs by SRB assay relative to control; format: functional; conditions: read-out: Activity; in short: as §2
MCF7 = assay: Antiproliferative activity against human MCF7 cells assessed as cell growth at 0.0001 M incubated for 48 hrs by SRB assay relative to control; format: functional; conditions: read-out: Activity
Hs-578T [12] = assay: Antiproliferative activity against human Hs-578T cells assessed as cell growth at 0.0001 M incubated for 48 hrs by SRB assay relative to control; format: functional; conditions: read-out: Activity; in short: as §3

T1 sequence (P02769 whole entry): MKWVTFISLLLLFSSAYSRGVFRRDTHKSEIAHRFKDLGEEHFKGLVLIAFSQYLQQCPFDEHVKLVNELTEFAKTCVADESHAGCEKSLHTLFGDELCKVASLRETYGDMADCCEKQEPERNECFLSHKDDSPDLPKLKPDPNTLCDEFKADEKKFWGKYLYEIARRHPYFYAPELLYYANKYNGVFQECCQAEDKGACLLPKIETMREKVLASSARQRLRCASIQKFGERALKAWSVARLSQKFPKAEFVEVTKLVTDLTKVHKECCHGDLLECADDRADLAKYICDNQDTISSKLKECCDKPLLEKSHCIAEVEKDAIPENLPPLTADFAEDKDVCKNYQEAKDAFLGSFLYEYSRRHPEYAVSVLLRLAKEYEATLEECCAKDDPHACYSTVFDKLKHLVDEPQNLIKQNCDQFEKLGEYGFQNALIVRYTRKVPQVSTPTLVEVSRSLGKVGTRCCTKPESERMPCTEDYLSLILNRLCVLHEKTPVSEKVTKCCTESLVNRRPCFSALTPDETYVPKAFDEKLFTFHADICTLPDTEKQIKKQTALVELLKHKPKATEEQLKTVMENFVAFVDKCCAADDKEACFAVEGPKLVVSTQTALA

SMILES | Kb (Albumin [1]) | Kb (Albumin [2]) | KSV (Calf thymus DNA) | Activity (HEK293) [%] | growth at 0.01 µM (786-0) [%] | growth at 0.01 µM (IGROV-1 [3]) [%] | growth at 0.01 µM (SK-MEL-28) [%] | growth at 0.01 µM (HOP-92) [%] | growth at 0.01 µM (NCI-H226 [4]) [%] | CC50 (SN12C [5]) [nM] | TGI (OVCAR-4) [nM] | GI50 (IGROV-1 [6]) [nM] | GI50 (NCI-H226 [7]) [nM] | GI50 (SR) [nM] | growth at 0.01 µM (MDA-MB-468) [%] | growth at 0.1 µM (RPMI-8226) [%] | growth at 0.1 µM (NCI-H23 [8]) [%] | growth at 1 µM (ACHN) [%] | growth at 10 µM (HL-60) [%] | growth at 10 µM (UACC-257) [%] | further results
COc1ccc(-c2cn3ccnc3c(-c3ccc4ncn(C5CCCCC5)c4c3)n2)cc1 | 4.68 10^5/M | 1.95 10^5/M | 4.65 10^4/M | 16.51 | 87 | 96 | 94 | 96 | 101 | > 100000 | > 100000 | 921 | 2970 | 890 | 93 | 108 | 95 | 40 | -22 | 60 | growth at 10 µM (OVCAR-3): 10%; growth at 10 µM (SN12C [9]): 16%; growth at 10 µM (Hs-578T [10]): 6%; growth at 10 µM (BT-549): -18%; growth at 10 µM (T47D): -24%; growth at 100 µM (MOLT-4): 22%; growth at 100 µM (NCI-H23 [11]): 22%; growth at 100 µM (RXF 393): 19%; growth at 100 µM (TK-10): -3%; growth at 100 µM (DU-145): 17%; growth at 100 µM (MCF7): 24%; growth at 100 µM (Hs-578T [12]): -3%
c1ccc(Cn2cnc3ccc(-c4nc(-c5ccc6c(c5)ncn6C5CCCCC5)cn5ccnc45)cc32)cc1 | 1.08 10^5/M | 2.65 10^4/M | 1.19 10^4/M | 14.53 | 86 | 97 | 94 | 88 | 103 | > 100000 | > 100000 | 2140 | 2930 | 1680 | 100 | 113 | 93 | 87 | -24 | -64 | growth at 10 µM (OVCAR-3): -29%; growth at 10 µM (SN12C [9]): -32%; growth at 10 µM (Hs-578T [10]): 1%; growth at 10 µM (BT-549): -82%; growth at 10 µM (T47D): -2%; growth at 100 µM (MOLT-4): 4%; growth at 100 µM (NCI-H23 [11]): -79%; growth at 100 µM (RXF 393): -33%; growth at 100 µM (TK-10): 13%; growth at 100 µM (DU-145): -8%; growth at 100 µM (MCF7): 8%; growth at 100 µM (Hs-578T [12]): 12%

— ChEMBL document CHEMBL5247578, “Effective synthesis of benzimidazoles-imidazo[1,2-a]pyrazine conjugates: A comparative study of mono-and bis-benzimidazoles for antitumor activity” (Eur J Med Chem, 2019)
